Test results from ChEMBL document CHEMBL1151230, “Cytotoxic triterpenoids from Acridocarpus vivy from the Madagascar rain forest” (J Nat Prod, 2004).
≈ marks a conversion by molar mass, not a printed value.

What follows are compounds tested on A2780 (assay: Cytotoxicity against human A2780 cells).
Format: functional, cell-based
How it was run: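 Growth inhibition of the human ovarian cancer line A2780. IC50 is the concentration giving 50% inhibition of growth, reported in µg/mL. Actinomycin D served as positive control. Run at Virginia Polytechnic Institute following an earlier published procedure.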
With `CC1(C)C=C2[C@H]3CC[C@@H]4[C@@]5(C)CCC(=O)[C@](C)(C=O)[C@@H]5CC[C@@]4(C)[C@]3(C)CC[C@@]2(C(=O)O)CC1` the IC50 was 0.7 µg/mL (≈ 1.49 µM). In the case of `CC1(C)C=C2[C@H]3CC[C@@H]4[C@@]5(C)CCC(=O)[C@](C)(CO)[C@@H]5CC[C@@]4(C)[C@]3(C)CC[C@@]2(C(=O)O)CC1`, the IC50 is reported as 15.9 µg/mL (≈ 33.8 µM). `CC(=O)OC[C@@]1(C)C(=O)CC[C@@]2(C)[C@H]1CC[C@]1(C)[C@@H]2CC[C@@H]2C3=CC(C)(C)CC[C@]3(C(=O)O)CC[C@]21C` showed an IC50 of 11.6 µg/mL (≈ 22.6 µM). In the case of `CC(=O)O[C@@H]1CC[C@]2(C)[C@H]3CC[C@@H]4C5=CC(C)(C)CC[C@]5(C(=O)O)CC[C@@]4(C)[C@]3(C)CC[C@H]2C1(C)C`, the IC50 is reported as 15.3 µg/mL (≈ 30.7 µM). With `COc1cc(O)c2c(=O)cc(-c3ccc(O)cc3)oc2c1` [GENKWANIN] the IC50 was > 20 µg/mL. Work on `CC1(C)C=C2[C@H]3CC[C@@H]4[C@@]5(C)CCC(=O)C(C)(C)[C@@H]5CC[C@@]4(C)[C@]3(C)CC[C@@]2(C(=O)O)CC1` [MORONIC ACID] yielded an IC50 of 13.1 µg/mL (≈ 28.8 µM). In the case of `CC1(C)CC[C@]2(C(=O)O)CC[C@]3(C)C(=CC[C@@H]4[C@@]5(C)CC[C@H](O)C(C)(C)[C@@H]5CC[C@]43C)[C@@H]2C1` [OLEANOLIC_ACID], the IC50 is reported as 8 µg/mL (≈ 17.5 µM). In the case of `C[C@H]1[C@H](C)CC[C@]2(C(=O)O)CC[C@]3(C)C(=CC[C@@H]4[C@@]5(C)CC[C@H](O)C(C)(C)[C@@H]5CC[C@]43C)[C@H]12` [URSOLIC ACID], the IC50 is reported as 9.2 µg/mL (≈ 20.1 µM). With `COc1cc(O)c2c(=O)cc(-c3ccc(O)c(OC)c3)oc2c1` [VELUTIN] the IC50 was > 20 µg/mL.
